In general, IC50 refers to the concentration that gives 50% inhibition. The low end stands for greater potency in that assay, the high end for weaker potency in that assay.

Assay [1] concerns MDA-MB-231. The assay can be described thus: Antiproliferative activity against human MDA-MB-231 cells after 72 hrs. Format: functional, cell-based. The note with it: MDA-MB-231, 72 h. The procedure, abridged:
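MDA-MB-231 (ER-negative) monolayers in EMEM with 10% FBS, L-glutamine, pyruvate, NEAA, insulin at 37 °C, 5% CO2. Seeded 1 × 10⁴ cells/well with serum and dosed 24 h later with compound at 1–100 (DMSO and/or ethanol stocks diluted into medium). After 72 h, 3 h WST-1 read at 450 nm (ref 650). IC50 = concentration halving OD versus untreated controls. Mean ± SD, three independent experiments.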

The test system of assay [2] is MDA-MB-231. The assay can be described thus: Antiproliferative activity against human MDA-MB-231 cells at 1 uM after 72 hrs. Format: functional. In short, it runs like this:
(§1)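 MDA-MB-231 cells grown in serum-containing EMEM (10% FBS) were plated at 1 × 10⁴ cells/well. 24 h later they were exposed to a single compound level in fresh serum medium, using DMSO/ethanol stocks diluted into the medium. At 72 h, WST-1 was added for 3 h and formazan read at 450 nm (ref 650). Values are % growth inhibition versus controls, averaged ± SD over three experiments, each in triplicate.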

Assay [3] concerns MDA-MB-231. The experiment in a line: Antiproliferative activity against human MDA-MB-231 cells at 3 uM after 72 hrs. Format: functional. The procedure, abridged: as §1
Assay [4] deals with MDA-MB-231. The assay can be described thus: Antiproliferative activity against human MDA-MB-231 cells at 10 uM after 72 hrs. Type of assay: functional. The procedure, abridged:
as §1

In assay [5] the test system is MDA-MB-231. The experiment in a line: Antiproliferative activity against human MDA-MB-231 cells at 30 uM after 72 hrs. Format: functional. The procedure, abridged: as §1
In assay [6] the test system is MDA-MB-231. The experiment in a line: Antiproliferative activity against human MDA-MB-231 cells at 100 uM after 72 hrs. Type of assay: functional. In short, it runs like this: as §1

Compound `CN(C)CCNc1cc2c(c3oc4ccccc4c(=O)c13)CC(N)C(C)(C)O2` (configuration not stated) registered an IC50 in the assay on MDA-MB-231 [1] of 38 µM. Also, the Activity in the assay with MDA-MB-231 [2], in the assay with MDA-MB-231 [3] and in the assay on MDA-MB-231 [4] was 20% each time.

With `COc1cc2c(c3oc4ccccc4c(=O)c13)CC(NCCN(C)C)C(C)(C)O2` (configuration not stated), half-maximal inhibition in the assay on MDA-MB-231 [1] (IC50) was put at 57 µM. The Activity in the assay with MDA-MB-231 [5] is reported as 15%; in the assay on MDA-MB-231 [2], 12%; in the assay with MDA-MB-231 [6], 74%; in the assay with MDA-MB-231 [3], 12%; in the assay with MDA-MB-231 [4], 15%.

Compound `CCN(CC)CCNC1Cc2c(cc(OC)c3c(=O)c4ccccc4oc23)OC1(C)C` (configuration not stated) had an IC50 in the assay on MDA-MB-231 [1] of 44 µM. In addition, the Activity in the assay on MDA-MB-231 [5] came out at 15%; in the assay with MDA-MB-231 [2], 12%; with MDA-MB-231 [6] it was 74%; in the assay on MDA-MB-231 [3] it was 12%; in the assay on MDA-MB-231 [4], 15%.

For the compound `CCN(CC)CCNc1cc2c(c3oc4ccccc4c(=O)c13)C=C([N+](=O)[O-])C(C)(C)O2`, the IC50 in the assay with MDA-MB-231 [1] is above 100 µM.

As for `CN(C)CCNc1cc2c(c3oc4ccccc4c(=O)c13)CC([N+](=O)[O-])C(C)(C)O2` (configuration not stated), the IC50 in the assay on MDA-MB-231 [1] was above 100 µM. Moreover, the Activity in the assay with MDA-MB-231 [2], in the assay on MDA-MB-231 [3] and in the assay on MDA-MB-231 [4] was 20% throughout.

Regarding `CCN(CC)CCNc1cc2c(c3oc4ccccc4c(=O)c13)CC(N)C(C)(C)O2` (configuration not stated), the IC50 in the assay on MDA-MB-231 [1] is 62 µM. In the assay on MDA-MB-231 [6], this compound returned an Activity of 75%.

In the assay with MDA-MB-231 [1], `CN(C)CCNc1cc2c(c3oc4ccccc4c(=O)c13)CC(NC(=O)CN(C)C)C(C)(C)O2` (configuration not stated) returned a concentration for half-maximal inhibition (IC50) of 50 µM. Further, the Activity in the assay with MDA-MB-231 [2], in the assay with MDA-MB-231 [3] and in the assay with MDA-MB-231 [4] was 20% each time.

For `CN(C)CCNc1cc2c(c3oc4ccccc4c(=O)c13)CC(NCCN(C)C)C(C)(C)O2` (configuration not stated), half-maximal inhibition in the assay on MDA-MB-231 [1] (IC50) was put at 46 µM. Moreover, the Activity with MDA-MB-231 [2], in the assay on MDA-MB-231 [3] and with MDA-MB-231 [4] was 20% throughout.

`CCN(CC)CCNc1cc2c(c3oc4ccccc4c(=O)c13)CC(NCCN(CC)CC)C(C)(C)O2` (configuration not stated) showed an IC50 in the assay on MDA-MB-231 [1] of 73 µM. The Activity in the assay with MDA-MB-231 [6] is reported as 75%.

In turn, `COc1cc2c(c3oc4ccccc4c(=O)c13)CC(N)C(C)(C)O2` (configuration not stated) had an IC50 in the assay with MDA-MB-231 [1] of 53 µM. Also, the Activity in the assay on MDA-MB-231 [5] is 15%; with MDA-MB-231 [2], 12%; with MDA-MB-231 [6] it was 74%; in the assay with MDA-MB-231 [3], 12%; in the assay on MDA-MB-231 [4] it was 15%.

As for `CCN(CC)CC(=O)NC1Cc2c(cc(OC)c3c(=O)c4ccccc4oc23)OC1(C)C` (configuration not stated), inhibition in the assay with MDA-MB-231 [1] was half-maximal at 52 µM (IC50). In addition, the Activity with MDA-MB-231 [5] was determined as 15%; with MDA-MB-231 [2], 12%; with MDA-MB-231 [6], 74%; in the assay on MDA-MB-231 [3], 12%; with MDA-MB-231 [4], 15%.

For the compound `CCN(CC)CCNc1cc2c(c3oc4ccccc4c(=O)c13)CC([N+](=O)[O-])C(C)(C)O2` (configuration not stated), the IC50 with MDA-MB-231 [1] is above 100 µM. The Activity in the assay on MDA-MB-231 [5] and with MDA-MB-231 [6] was 20% in each case.

On to `CN(C)CCNc1cc2c(c3oc4ccccc4c(=O)c13)C=C([N+](=O)[O-])C(C)(C)O2`, for which, in the assay on MDA-MB-231 [1], the concentration for half-maximal inhibition (IC50) turned out to be 21 µM.

In the assay on MDA-MB-231 [1], `COc1cc2c(c3oc4ccccc4c(=O)c13)CC(NC(=O)CN(C)C)C(C)(C)O2` (configuration not stated) displayed an IC50 of 51 µM. Moreover, the Activity with MDA-MB-231 [5] is 15%; in the assay on MDA-MB-231 [2] it was 12%; in the assay on MDA-MB-231 [6] it was 74%; in the assay on MDA-MB-231 [3], 12%; with MDA-MB-231 [4], 15%.

For `CCN(CC)CCNc1cc2c(c3oc4ccccc4c(=O)c13)CC(NC(=O)CN(CC)CC)C(C)(C)O2` (configuration not stated), the midpoint of inhibition in the assay with MDA-MB-231 [1], the IC50, lay at 68 µM. Further, in the assay on MDA-MB-231 [6], the Activity is 75%.

Values taken from ChEMBL document CHEMBL1143800, “Design and synthesis of new pyranoxanthenones bearing a nitro group or an aminosubstituted side chain on the pyran ring. Evaluation of their growth inhibitory activity in breast cancer cells” (Eur J Med Chem, 2007).
